Source: paper PMC8314033 (BioImpacts : BI, 2020)
Values belong to the compound of their own block, whether it stands above or below them.

How the values were obtained:
[1] = tested on: 3T3 (non-cancer immortal cell lines); assay: In vitro cell antiproliferative test; format: cell-based; conditions: 3T3, 200 µg/mL, 48 hours
In short: (§1)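 Cells grown in DMEM with 10% heat-inactivated FBS and penicillin-streptomycin, detached with trypsin-EDTA, and counted by trypan blue. Plated at 10 × 10³ cells/well and allowed to attach for 24 h at 37°C, 5% CO2. Exposed 48 h to isolated compounds at 1.8–200 µg/mL final, in triplicate. MTT added at 1 mg/mL final for 4 h, formazan dissolved in DMSO, and A570 read. Survival calculated as a percentage of untreated wells.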

[2] = tested on: MCF7 (breast cancer cell lines); assay: In vitro cell antiproliferative test; format: cell-based, human; conditions: MCF7, 200 µg/mL, 48 hours
In short: as §1

[3] = Hydroxyl radical scavenging activity; conditions: 5 minutes, 560 nm; standard ascorbic acid

Structure (SMILES): CC(C)=CCc1c(O)cc(O)cc1-c1cc2ccc(O)c(CC=C(C)C)c2o1 [Cathafuran B, cathafuran B]
% of cell survival [1]: 20.58% | % of cell survival [2]: 8.89%

Structure (SMILES): C[C@H]1[C@H](C)CC[C@]2(C(=O)O)CC[C@]3(C)C(=CC[C@@H]4[C@@]5(C)CC[C@H](O)C(C)(C)[C@@H]5CC[C@]43C)[C@H]12 [Ursolic acid, ursolic acid]
% of cell survival [1]: 17.58% | % of cell survival [2]: 8.46%

Hydroxyl radical scavenging EC50 [3]: 6.58 µg/mL
Structure (SMILES): O=C1O[C@H]([C@@H](O)CO)C(O)=C1O [ascorbic acid]

Structure (SMILES): Oc1cc(O)cc(-c2cc3ccc(O)cc3o2)c1 [Moracin M]
% of cell survival [1]: 21.6% | % of cell survival [2]: 16.09%
